The values that follow come from ChEMBL document CHEMBL1145801, “Inhibition of Cdc25 phosphatases by indolyldihydroxyquinones” (J Med Chem, 2003).

A short description of test [1]: Inhibitory constant of compound against Cdc25 phosphatase was determined.
For test [2], the target named is M-phase inducer phosphatase 2 (Homo sapiens, UniProt P30305, R506L). Nature of the test: Inhibitory concentration of compound against mutant R492L of Cell division cycle 25B was determined. In a few lines:
(§1)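 Cdc25B catalytic-domain point mutants, a truncated form and wild type were assayed with 3-O-methylfluorescein phosphate as substrate, monitored at 477 nm under initial velocity conditions. Values are the mean of two separate determinations.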

In test [3] the target is T1, M-phase inducer phosphatase 3 (Homo sapiens) (UniProt P30307).
T1 sequence (whole entry): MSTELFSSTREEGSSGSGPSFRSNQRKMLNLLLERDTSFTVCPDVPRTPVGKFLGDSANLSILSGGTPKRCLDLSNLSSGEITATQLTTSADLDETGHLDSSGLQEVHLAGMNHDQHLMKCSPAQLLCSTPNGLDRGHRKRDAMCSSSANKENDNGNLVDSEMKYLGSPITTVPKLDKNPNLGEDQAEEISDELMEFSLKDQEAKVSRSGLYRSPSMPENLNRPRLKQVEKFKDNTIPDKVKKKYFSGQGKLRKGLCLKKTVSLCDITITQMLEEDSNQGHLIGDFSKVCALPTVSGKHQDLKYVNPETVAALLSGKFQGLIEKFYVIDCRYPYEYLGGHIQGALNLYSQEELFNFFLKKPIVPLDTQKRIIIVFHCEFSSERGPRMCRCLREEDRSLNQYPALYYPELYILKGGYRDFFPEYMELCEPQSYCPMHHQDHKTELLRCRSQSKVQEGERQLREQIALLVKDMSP
Nature of the test: Percent inhibition of cell division cycle 25 degree C at 50 uM. A digest of the protocol: (§2)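 Single-point screen at 50 μM inhibitor against Cdc25A, Cdc25B or Cdc25C with 50 μM 3-O-methylfluorescein phosphate, product followed at 477 nm in time-dependent assays. Activity was compared with a simultaneous no-inhibitor control, and selected compounds were run in duplicate (average error ±7%).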

Test [4] has as its target M-phase inducer phosphatase 2 (Homo sapiens, UniProt P30305, R558L). Nature of the test: Inhibitory concentration of compound against mutant R544L of Cell division cycle 25B was determined. In a few lines: as §1
In test [5] the target is T2, M-phase inducer phosphatase 2 (Homo sapiens, UniProt P30305).
T2 sequence (P30305 whole entry): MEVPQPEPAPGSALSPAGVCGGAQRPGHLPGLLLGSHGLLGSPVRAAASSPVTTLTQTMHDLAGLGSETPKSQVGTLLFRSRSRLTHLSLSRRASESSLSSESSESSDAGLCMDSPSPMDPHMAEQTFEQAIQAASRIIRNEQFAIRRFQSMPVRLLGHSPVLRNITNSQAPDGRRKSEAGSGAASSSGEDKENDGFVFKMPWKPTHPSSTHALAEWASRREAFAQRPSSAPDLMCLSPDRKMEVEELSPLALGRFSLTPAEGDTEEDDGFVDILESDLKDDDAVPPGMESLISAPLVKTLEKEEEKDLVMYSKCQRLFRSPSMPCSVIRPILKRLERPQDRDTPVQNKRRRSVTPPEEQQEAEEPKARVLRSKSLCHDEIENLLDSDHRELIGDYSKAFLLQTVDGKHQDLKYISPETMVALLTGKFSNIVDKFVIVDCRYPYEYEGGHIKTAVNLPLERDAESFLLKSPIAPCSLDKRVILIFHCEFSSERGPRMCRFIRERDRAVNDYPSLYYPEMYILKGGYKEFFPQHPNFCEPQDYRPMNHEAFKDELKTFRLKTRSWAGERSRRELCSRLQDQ
The test is described as follows: Inhibitory concentration of compound against Cell division cycle 25B was determined using CDK2-p-TpY/Cyclin A as a substrate. In a few lines: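 Cdc25B dephosphorylation of 300 nM Cdk2-pTpY/CycA protein substrate was run in time-dependent assays at eight inhibitor concentrations to give IC50. Reactions were quenched with TCA, and bovine serum albumin carrier (1 mg/mL) was added only after the quench so that it was absent during inhibitor exposure.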

The target of test [6] is M-phase inducer phosphatase 2 (Homo sapiens, UniProt P30305, Y542F). Nature of the test: Inhibitory concentration of compound against mutant Y528F of Cell division cycle 25B was determined. In a few lines: as §1
Chain of M-phase inducer phosphatase 2 (Homo sapiens, UniProt P30305, Y542F) (P30305 whole entry Y542F): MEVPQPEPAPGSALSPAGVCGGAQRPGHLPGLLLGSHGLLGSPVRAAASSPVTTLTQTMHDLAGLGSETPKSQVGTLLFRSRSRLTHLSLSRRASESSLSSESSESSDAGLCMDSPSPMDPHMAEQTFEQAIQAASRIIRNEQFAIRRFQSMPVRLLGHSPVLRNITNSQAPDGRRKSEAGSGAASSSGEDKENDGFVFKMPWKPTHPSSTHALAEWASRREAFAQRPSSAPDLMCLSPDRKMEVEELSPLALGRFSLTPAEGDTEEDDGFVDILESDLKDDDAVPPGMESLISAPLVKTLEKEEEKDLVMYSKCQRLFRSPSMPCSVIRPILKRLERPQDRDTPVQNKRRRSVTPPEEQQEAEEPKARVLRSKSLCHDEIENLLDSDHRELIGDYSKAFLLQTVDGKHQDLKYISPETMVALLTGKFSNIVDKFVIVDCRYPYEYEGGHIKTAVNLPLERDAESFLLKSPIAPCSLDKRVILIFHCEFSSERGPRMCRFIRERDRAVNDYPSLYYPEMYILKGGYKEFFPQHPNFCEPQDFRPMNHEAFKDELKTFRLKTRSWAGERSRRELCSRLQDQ
Test [7] deals with T2, M-phase inducer phosphatase 2. The test is described as follows: Inhibitory constant of compound against Cell division cycle 25B was determined using mFP as a substrate.
The target of test [8] is M-phase inducer phosphatase 2 (Homo sapiens, UniProt P30305, E492Q). Nature of the test: Inhibitory concentration of compound against mutant E478Q of Cell division cycle 25B was determined. In a few lines: as §1
Chain of M-phase inducer phosphatase 2 (Homo sapiens, UniProt P30305, E492Q) (P30305 whole entry E492Q): as the sequence (P30305 whole entry Y542F) above, with E492Q, F542Y counted along it
Test [9] deals with M-phase inducer phosphatase 2 (Homo sapiens, UniProt P30305, M545A). Nature of the test: Inhibitory concentration of compound against mutant M531A of Cell division cycle 25B was determined. A digest of the protocol:
as §1

For test [10], the target named is T3, M-phase inducer phosphatase 2 (Homo sapiens) (UniProt P30305).
T3 sequence (whole entry): T2 sequence (P30305 whole entry)
The test is described as follows: Percent inhibition of cell division cycle 25B at 50 uM. In a few lines: as §2

Test [11] concerns the target T4, M-phase inducer phosphatase 3 (Homo sapiens, UniProt P30307).
T4 sequence (P30307 whole entry): T1 sequence (whole entry)
Nature of the test: Eight point inhibitory concentration against Cell division cycle 25 degree C was determined. In a few lines: (§3)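 Phosphatase activity measured with 3-O-methylfluorescein phosphate at 50 μM (~5 × Km), product formation followed at 477 nm by UV-vis under initial velocity conditions (2–5% turnover) in time-dependent assays. Eight inhibitor concentrations were used, and IC50 was obtained by fitting to a dose–response equation.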

In test [12] the target is M-phase inducer phosphatase 2 (Homo sapiens, UniProt P30305, R496L). Nature of the test: Inhibitory concentration of compound against mutant R482L of Cell division cycle 25B was determined. In a few lines:
as §1

Test [13] addresses T5, M-phase inducer phosphatase 1 (Homo sapiens) (UniProt P30304).
T5 sequence (whole entry): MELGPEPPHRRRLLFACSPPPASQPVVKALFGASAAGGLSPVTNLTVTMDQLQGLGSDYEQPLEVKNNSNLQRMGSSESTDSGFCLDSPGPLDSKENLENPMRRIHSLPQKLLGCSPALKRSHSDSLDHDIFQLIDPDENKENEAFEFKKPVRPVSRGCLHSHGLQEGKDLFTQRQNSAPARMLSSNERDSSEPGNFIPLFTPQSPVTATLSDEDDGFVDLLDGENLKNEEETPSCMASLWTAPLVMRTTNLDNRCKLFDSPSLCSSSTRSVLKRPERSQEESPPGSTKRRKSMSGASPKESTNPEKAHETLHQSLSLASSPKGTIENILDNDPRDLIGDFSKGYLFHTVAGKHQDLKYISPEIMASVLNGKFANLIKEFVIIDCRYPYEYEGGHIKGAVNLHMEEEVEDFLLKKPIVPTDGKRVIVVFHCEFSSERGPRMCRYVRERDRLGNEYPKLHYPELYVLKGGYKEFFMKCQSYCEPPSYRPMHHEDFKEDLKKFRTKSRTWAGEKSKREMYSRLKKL
The test is described as follows: Percent inhibition of cell division cycle 25A at 50 uM. In a few lines: as §2

The target of test [14] is T6, M-phase inducer phosphatase 2 (Homo sapiens, UniProt P30305). Nature of the test: Inhibitory concentration of compound against truncated mutant of Cell division cycle 25B was determined. In a few lines: as §1
Test [15] deals with M-phase inducer phosphatase 2 (Homo sapiens, UniProt P30305, F489A). The test is described as follows: Inhibitory concentration of compound against mutant F475A of Cell division cycle 25B was determined. A digest of the protocol:
as §1

For test [16], the target named is M-phase inducer phosphatase 2 (Homo sapiens, UniProt P30305, E488Q). The test is described as follows: Inhibitory concentration of compound against mutant E474Q of Cell division cycle 25B was determined. In a few lines:
as §1

Test [17] deals with T7, M-phase inducer phosphatase 1 (Homo sapiens, UniProt P30304).
T7 sequence (P30304 whole entry): T5 sequence (whole entry)
Nature of the test: Eight point inhibitory concentration against Cell division cycle 25A was determined. A digest of the protocol: as §3

For test [18], the target named is T6, M-phase inducer phosphatase 2. The test is described as follows: Inhibitory concentration of compound against mutant WT of Cell division cycle 25B was determined. A digest of the protocol: as §1
Test [19] deals with T2, M-phase inducer phosphatase 2. The test is described as follows: Eight point inhibitory concentration against Cell division cycle 25B was determined. In a few lines: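 Cdc25B activity read by UV-vis at 477 nm as product formed from 3-O-methylfluorescein phosphate (mFP) at 50 μM (~5 × Km), time-dependent, initial-velocity conditions (2–5% turnover); eight inhibitor concentrations, IC50 fitted to eq 1. Each reaction compared with a simultaneous no-inhibitor control; selected compounds run in duplicate.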

The structures appear in SMILES notation.

Chain of M-phase inducer phosphatase 2 (Homo sapiens, UniProt P30305, R496L) (P30305 whole entry R496L): as the sequence (P30305 whole entry Y542F) above, with R496L, F542Y counted along it
Chain of M-phase inducer phosphatase 2 (Homo sapiens, UniProt P30305, E488Q) (P30305 whole entry E488Q): as the sequence (P30305 whole entry Y542F) above, with E488Q, F542Y counted along it
Chain of M-phase inducer phosphatase 2 (Homo sapiens, UniProt P30305, M545A) (P30305 whole entry M545A): as the sequence (P30305 whole entry Y542F) above, with F542Y, M545A counted along it
Chain of M-phase inducer phosphatase 2 (Homo sapiens, UniProt P30305, R506L) (P30305 whole entry R506L, the tested form may be a part): as the sequence (P30305 whole entry Y542F) above, with R506L, F542Y counted along it
Chain of M-phase inducer phosphatase 2 (Homo sapiens, UniProt P30305, R558L) (P30305 whole entry R558L): as the sequence (P30305 whole entry Y542F) above, with F542Y, R558L counted along it
Chain of M-phase inducer phosphatase 2 (Homo sapiens, UniProt P30305, F489A) (P30305 whole entry F489A): as the sequence (P30305 whole entry Y542F) above, with F489A, F542Y counted along it

In general, Ki refers to the dissociation constant of the complex between target and ligand, obtained from inhibition or displacement. The compound `CC(C)=CCC/C(C)=C/CC/C(C)=C/Cc1c(Cl)cc(Cl)c2c(C3=C(O)C(O)=CC(=O)C3=O)c[nH]c12` yielded an inhibitory constant (Ki) in [1] of 470 nM.
A word on the IC50: it is the midpoint of a concentration-inhibition curve. Higher therefore signals lower potency. The term inhibition denotes the drop in the measured response relative to a control, in per cent. High values mean a response far below the control, low ones a response near the control. As to `CC(C)=CCc1cccc2c(C3=C(O)C(O)=CC(=O)C3=O)c[nH]c12`, the IC50 amounted to 11 µM in test [2]; 12 µM in test [4]; 28.2 µM in test [5]; 15 µM in test [6]; 6.5 µM in [8]; 6.5 µM in test [9]. Also, the IC50 is 15 µM in [11]; 40 µM in test [12]; 33 µM in test [14]; above 50 µM in [15]; above 50 µM in [16]; 4.1 µM in [17]. Moreover, the values for the IC50 in test [18] and in test [19] were 6.4 µM and 5.6 µM, respectively. For the same compound, the inhibition in test [3] worked out at 84%; in test [10], 99%; in test [13], 100%. In test [7], this compound had a Ki of 640 nM.
